In ChEMBL document CHEMBL1926582, “Bis-chalcone analogues as potent NO production inhibitors and as cytotoxic agents” (Eur J Med Chem, 2012):
Active and inactive are the calls of the source. No cut-off for these calls is given here.

Columns and labels:
DU-145 [1] = test: Cytotoxicity against human DU145 cells after 3 days by SRB assay; assay type: functional, cell-based
Summary of the method: (§1)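 Cell lines kept in RPMI-1640 with […], 0.25% sodium bicarbonate, 10% FBS and 100 µg/mL kanamycin. Freshly trypsinized cells seeded at 1500-7500 cells/well. Compounds added from DMSO-diluted stock, 3 days culture. Attached cells fixed with cold 50% TCA, stained with 0.4% SRB, bound dye solubilized, absorbance read at 562 nm.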

[2] = tested on: Radical scavenging activity; test: Antioxidant activity assessed as inhibition of DPPH free radical scavenging activity; assay type: functional
[3] = target: Transcription factor p65 (Mus musculus) (UniProt Q04207); test: Inhibition of NF-kappaB p65 activation/translocation in LPS-stimulated mouse BV2 cells assessed as down regulation of iNOS at 1 to 2 uM measured after 15 to 120 mins post stimulation by Western blot analysis; assay type: cell-based; conditions: BV-2
Summary of the method: (§2)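 BV2 microglia in DMEM with 5% FBS were pretreated with compound or solvent, then stimulated with LPS 0.5 µg/mL for 15 to 120 min. Western blots were probed for iNOS, cytosolic IκBα, and cytosolic and nuclear p65. Membranes were blocked in 5% milk/PBST, primary antibody overnight at 4 °C, HRP secondary 1 h, ECL detection. Signals normalized to β-actin; at least three independent experiments.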

[4] = target: T1, NF-kappa-B inhibitor alpha (Mus musculus) (UniProt Q9Z1E3); test: Inhibition of IkappaB-alpha degradation in LPS-stimulated mouse BV2 cells at 1 to 2 uM measured after 15 to 120 mins post stimulation by Western blot analysis; assay type: cell-based; conditions: BV-2; summary of the method: as §2
T1 sequence (whole entry): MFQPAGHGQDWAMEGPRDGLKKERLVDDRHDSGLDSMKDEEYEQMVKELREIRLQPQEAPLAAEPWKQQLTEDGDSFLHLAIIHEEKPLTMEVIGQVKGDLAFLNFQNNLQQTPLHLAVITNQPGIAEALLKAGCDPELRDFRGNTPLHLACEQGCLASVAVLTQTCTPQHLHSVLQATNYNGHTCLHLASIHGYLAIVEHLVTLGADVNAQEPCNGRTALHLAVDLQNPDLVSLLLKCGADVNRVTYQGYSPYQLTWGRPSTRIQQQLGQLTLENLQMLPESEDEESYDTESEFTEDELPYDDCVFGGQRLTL

[5] = Cytotoxicity against human KBVIN cells after 3 days by SRB assay; assay type: functional, cell-based; summary of the method: as §1
[6] = Inhibition of NOX-dependent ROS production in mouse BV2 cells by chemiluminescence assay; assay type: cell-based; conditions: BV-2
Summary of the method: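 BV2 cell homogenate (50 µg) was incubated with compound for 20 min at 37 °C in the dark. Superoxide production was started with 200 µM NADPH and chemiluminescence followed for 30 min. AUC was taken as ROS production. DPI was the positive control. IC50 given as mean ± SEM of three experiments on different days using cells from different passages.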

KB [7] = test: Cytotoxicity against human KB cells after 3 days by SRB assay; assay type: functional, cell-based; summary of the method: as §1
A549 [8] = test: Cytotoxicity against human A549 cells after 3 days by SRB assay; assay type: functional, cell-based; summary of the method: as §1
KB [9] = test: Growth inhibition of human KB cells at 20 ug/mL after 3 days by SRB assay; assay type: functional; conditions: 72 h, read-out: GI
Summary of the method: (§3)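 Cells grown in RPMI-1640 (10% FBS, HEPES, bicarbonate, kanamycin), trypsinized and seeded at 1500-7500 cells/well. Compound given from DMSO-diluted stock, 3 days culture. Cells fixed with cold 50% trichloroacetic acid, stained with 0.4% sulforhodamine B, dye solubilized and absorbance measured at 562 nm.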

DU-145 [10] = test: Growth inhibition of human DU145 cells at 20 ug/mL after 3 days by SRB assay; assay type: functional; conditions: DU-145, 72 h, read-out: GI; summary of the method: as §3
A549 [11] = test: Growth inhibition of human A549 cells at 20 ug/mL after 3 days by SRB assay; assay type: functional; conditions: A549, 72 h, read-out: GI; summary of the method: as §3
[12] = target: T1, NF-kappa-B inhibitor alpha (Mus musculus); test: Inhibition of IkappaB-alpha degradation in LPS-stimulated mouse BV2 cells at 2 to 4 uM measured after 15 to 120 mins post stimulation by Western blot analysis; assay type: cell-based; conditions: BV-2; summary of the method: as §2
[13] = target: Transcription factor p65 (Mus musculus) (UniProt Q04207); test: Inhibition of NF-kappaB p65 activation/translocation in LPS-stimulated mouse BV2 cells assessed as down regulation of iNOS at 2 to 4 uM measured after 15 to 120 mins post stimulation by Western blot analysis; assay type: cell-based; conditions: BV-2; summary of the method: as §2
[14] = Growth inhibition of human KBVIN cells at 20 ug/mL after 3 days by SRB assay; assay type: functional; conditions: 72 h, read-out: GI; summary of the method: as §3
[15] = Homo sapiens, DU-145, 72 h, read-out: EC50
[16] = Homo sapiens, KBVIN, 72 h, read-out: EC50
[17] = Homo sapiens, KB, 72 h, read-out: EC50
[18] = Homo sapiens, A549, 72 h, read-out: EC50

Transcription factor p65 (Mus musculus), sequence (Q04207 whole entry): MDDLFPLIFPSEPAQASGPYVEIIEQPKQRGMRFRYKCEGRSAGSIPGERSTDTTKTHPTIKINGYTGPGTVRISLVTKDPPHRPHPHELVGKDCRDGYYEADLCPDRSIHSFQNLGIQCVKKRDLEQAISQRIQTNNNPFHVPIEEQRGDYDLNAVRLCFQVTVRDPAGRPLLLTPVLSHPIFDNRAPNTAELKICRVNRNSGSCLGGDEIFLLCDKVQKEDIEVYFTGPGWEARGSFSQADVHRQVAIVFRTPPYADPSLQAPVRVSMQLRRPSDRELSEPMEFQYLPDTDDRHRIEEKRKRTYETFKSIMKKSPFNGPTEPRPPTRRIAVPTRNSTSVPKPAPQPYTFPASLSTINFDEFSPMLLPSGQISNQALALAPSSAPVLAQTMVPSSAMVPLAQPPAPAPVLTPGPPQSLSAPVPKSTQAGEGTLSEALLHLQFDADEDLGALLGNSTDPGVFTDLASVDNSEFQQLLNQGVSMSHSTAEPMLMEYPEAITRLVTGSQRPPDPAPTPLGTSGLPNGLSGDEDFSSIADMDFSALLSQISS

Structure (SMILES) | IC50 [2] | IC50 [6] [µM] | EC50 (DU-145 [1]; [15]) [µM] | EC50 [5, 16] [µM] | EC50 (KB [7]; [17]) [µM] | EC50 (A549 [8]; [18]) [µM] | EC50 (DU-145 [1]; du-145) | EC50 ([5]; kbvin) | EC50 (KB [7]; kb) | EC50 (A549 [8]; a549) | also measured
COc1cccc(/C=C/C(=O)c2cc(C(=O)/C=C/c3cccc(OC)c3OC)c(O)cc2O)c1OC | Not Active | 89 | 2.45 | 5.14 | 2.06 | 4.38 | – | – | – | – | inhibition [12]: Active; inhibition [13]: Active
Cc1c(C)c2c(c(C)c1O)CCC(C)(C(=O)O)O2 (configuration not stated) [TROLOX] | – | – | – | – | – | – | – | – | – | – | IC50 ([2]; read-out: IC50): 30.2 µM
COc1ccc(OC)c(/C=C/C(=O)c2cc(C(=O)/C=C/c3cc(OC)ccc3OC)c(O)cc2O)c1 | Not Active | 95 | – | – | 40.1 | – | – | – | – | – | inhibition of growth at 20 µg/mL (DU-145 [10]): < 50%; inhibition of growth at 20 µg/mL (A549 [11]): < 50%; inhibition of growth at 20 µg/mL [14]: < 50%
COc1ccc(/C=C/C(=O)c2cc(C(=O)/C=C/c3ccc(OC)c(OC)c3OC)c(O)cc2O)c(OC)c1OC | Not Active | 70.9 | – | – | – | – | Not Active | Not Active | Not Active | Not Active | –
COC(=O)[C@@H](N)CCCNC(=N)N[N+](=O)[O-] [L-NAME] | Not Active | – | – | – | – | – | – | – | – | – | –
CC(=O)c1cc(C(=O)/C=C/C=C/c2ccccc2)c(O)cc1O | Not Active | 120 | – | – | – | – | Not Active | Not Active | Not Active | Not Active | –
c1ccc2c(c1)[I+]c1ccccc1-2 [DIPHENYLENEIODONIUM] | Not Active | 0.65 | – | – | – | – | – | – | – | – | –
O=C(/C=C/c1ccccn1)c1cc(C(=O)/C=C/c2ccccn2)c(O)cc1O | Not Active | 76.8 | 2.85 | 11 | 2.93 | 13.7 | – | – | – | – | –

The next lines start with results.

IC50 [2] | IC50 [6] [µM] | Structure (SMILES) | EC50 (DU-145 [1]; [15]) [µM] | EC50 [5, 16] [µM] | EC50 (KB [7]; [17]) [µM] | EC50 (A549 [8]; [18]) [µM] | EC50 (DU-145 [1]; du-145) | EC50 ([5]; kbvin) | EC50 (KB [7]; kb) | EC50 (A549 [8]; a549) | also measured
Not Active | 49.1 | COc1ccc(/C=C/C(=O)c2cc(C(=O)/C=C/c3ccc(OC)c(OC)c3)c(O)cc2O)cc1OC | 8.63 | 7.02 | 8.18 | 9.14 | – | – | – | – | inhibition [3]: Active; inhibition [4]: Active
Not Active | 150 | COc1ccc(/C=C/C(=O)c2cc(C(=O)/C=C/c3ccc(OC)cc3)c(O)cc2O)cc1 | – | 34 | – | – | – | – | – | – | inhibition of growth at 20 µg/mL (KB [9]): < 50%; inhibition of growth at 20 µg/mL (DU-145 [10]): < 50%; inhibition of growth at 20 µg/mL (A549 [11]): < 50%
Not Active | 73 | COc1cc(OC)c(OC)cc1/C=C/C(=O)c1cc(C(C)=O)c(O)cc1O | – | – | – | – | Not Active | Not Active | Not Active | Not Active | –
Not Active | 72 | CC(=O)c1cc(C(=O)/C=C/c2ccc3c(c2)OCO3)c(O)cc1O | 16.3 | 17.2 | 17.2 | 19.4 | – | – | – | – | –
Not Active | 122 | O=C(/C=C/c1ccccc1)c1cc(C(=O)/C=C/c2ccccc2)c(O)cc1O | 1.7 | 1.57 | 1.62 | 4.08 | – | – | – | – | –
Not Active | 81.4 | Cc1ccsc1/C=C/C(=O)c1cc(C(=O)/C=C/c2sccc2C)c(O)cc1O | – | – | – | – | Not Active | Not Active | Not Active | Not Active | –
Not Active | 49.6 | O=C(/C=C/c1ccco1)c1cc(C(=O)/C=C/c2ccco2)c(O)cc1O | – | – | – | – | Not Active | Not Active | Not Active | Not Active | –
Not Active | 127 | COc1cccc(/C=C/C(=O)c2cc(C(=O)/C=C/c3cccc(OC)c3)c(O)cc2O)c1 | 1.86 | 2.07 | 2.88 | 8.76 | – | – | – | – | –
Not Active | 60.4 | Cc1ccc(/C=C/C(=O)c2cc(C(=O)/C=C/c3ccc(C)o3)c(O)cc2O)o1 | – | – | – | – | Not Active | Not Active | Not Active | Not Active | –
